The subject of test [1] is CHO. The experiment in a line: Effect on cAMP production in adenosine receptor-deficient wild type CHO cells. The settings on record: Cricetulus griseus. It is filed as functional, cell-based.
In test [2] the target is T1, Adenosine receptor A1 (Homo sapiens) (UniProt P30542).
T1 sequence (whole entry): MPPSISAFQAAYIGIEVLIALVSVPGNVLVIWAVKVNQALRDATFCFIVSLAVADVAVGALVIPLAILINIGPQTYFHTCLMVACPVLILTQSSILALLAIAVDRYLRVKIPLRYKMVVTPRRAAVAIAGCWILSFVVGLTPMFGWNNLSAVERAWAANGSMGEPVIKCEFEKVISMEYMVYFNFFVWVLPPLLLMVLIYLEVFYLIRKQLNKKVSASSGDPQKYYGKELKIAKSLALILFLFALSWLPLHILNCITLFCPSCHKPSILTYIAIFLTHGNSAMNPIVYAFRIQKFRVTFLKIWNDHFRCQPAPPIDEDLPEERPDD
The experiment in a line: (§1) Antagonist activity at human recombinant adenosine A1 receptor expressed in CHO cells assessed as inhibition of NECA-mediated reduction of intracellular [3H]-cAMP accumulation incubated for 15 mins prior to NECA induction measured after 30 mins by liquid scintillation spectrometric analysis in presence of forskolin. It is filed as functional, cell-based. The method in brief:
(§2)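 CHO cells stably expressing human A1 receptor were plated for 24 h, then preincubated 15 min at 37 °C in DMEM with ADA (1 U/mL) and Ro20-1724 (20 µM). Compound (1 nM–10 µM) was added for 15 min, then 10 nM NECA with 1 µM forskolin for 15 min. Lysis was in 0.4 N HCl. cAMP was measured by [3H]cAMP competition with bovine adrenal binding protein, as % of forskolin level. IC50 from ≥3 experiments, duplicates.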
Background: Cyclic AMP is a second messenger, typically raised through Gs and lowered through Gi signalling.

Test [3] has as its target T2, Adenosine receptor A1 (Homo sapiens, UniProt P30542).
T2 sequence (P30542 whole entry): T1 sequence (whole entry)
The test is described as §1. It is filed as functional, cell-based. Put shortly: as §2

Test [4] addresses T3, Adenosine receptor A3 (Homo sapiens, UniProt P0DMS8).
T3 sequence (P0DMS8 whole entry): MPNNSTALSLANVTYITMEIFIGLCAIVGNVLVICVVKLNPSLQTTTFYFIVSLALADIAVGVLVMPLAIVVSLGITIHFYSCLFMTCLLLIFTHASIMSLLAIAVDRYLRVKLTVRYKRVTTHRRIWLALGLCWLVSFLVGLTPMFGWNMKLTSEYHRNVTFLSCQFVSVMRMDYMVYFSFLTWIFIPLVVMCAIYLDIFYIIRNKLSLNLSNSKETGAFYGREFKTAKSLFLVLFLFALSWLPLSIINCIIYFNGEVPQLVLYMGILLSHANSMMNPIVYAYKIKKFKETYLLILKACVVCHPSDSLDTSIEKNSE
Nature of the test: Displacement of [125I]AB-MECA from human adenosine A3 receptor expressed in CHO cell membrane after 90 mins. It is filed as cell membranes.

Test [5] concerns the target Adenosine receptor A2a (Homo sapiens, UniProt P29274). Nature of the test: Displacement of [3H]NECA from human adenosine A2A receptor expressed in CHO cell membrane after 90 mins. It is filed as cell membranes.
The target in test [6] is T2, Adenosine receptor A1. The experiment in a line: Displacement of [3H]DPCPX from human adenosine A1 receptor expressed in CHO cell membrane after 180 mins. It is filed as cell membranes. A general note: In a radioligand displacement assay an active substance lowers the binding of a labelled ligand.

Activity calls are given as the source filed them. The rule behind the calls is not given here.

As usually defined, the IC50 is the point on the concentration scale where inhibition reaches its midpoint. For orientation: Ki means the equilibrium dissociation constant of an inhibitor or competing ligand from its target.

Sequence of Adenosine receptor A2a (P29274 whole entry): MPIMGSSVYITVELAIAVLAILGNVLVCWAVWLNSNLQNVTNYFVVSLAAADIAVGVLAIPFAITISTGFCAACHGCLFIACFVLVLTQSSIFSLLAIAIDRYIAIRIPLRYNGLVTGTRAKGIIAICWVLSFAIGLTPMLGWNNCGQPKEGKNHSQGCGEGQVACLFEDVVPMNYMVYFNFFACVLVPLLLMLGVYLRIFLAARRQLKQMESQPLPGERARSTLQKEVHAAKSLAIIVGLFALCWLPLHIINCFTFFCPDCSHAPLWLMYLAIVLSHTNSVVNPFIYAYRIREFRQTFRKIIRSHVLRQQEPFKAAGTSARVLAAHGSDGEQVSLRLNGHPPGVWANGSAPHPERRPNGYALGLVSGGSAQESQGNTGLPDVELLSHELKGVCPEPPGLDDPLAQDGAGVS

With `O=C(NCc1ccccc1)C(=O)c1cn(Cc2ccccc2)c2ccccc12`, in test [1], the outcome was inactive.
On to `O=C(C(=O)c1cn(Cc2ccccc2)c2ccccc12)c1ccco1`, for which the result in test [1] was inactive. In test [2], the inhibition result is “Dose-dependent effect”. In test [3], the IC50 was 291 nM. The Ki in test [4] is above 1000 nM; in test [5], above 10000 nM; in test [6], 343 nM.
In the case of `O=C(C(=O)c1cn(Cc2ccccc2)c2ccccc12)c1ccccc1`, the result in test [1] was inactive. Moreover, in test [2], the inhibition result is “Dose-dependent effect”. The IC50 in test [3] amounted to 404 nM. For the same molecule, the inhibition constant Ki was above 1000 nM in test [4], above 10000 nM in test [5] and 162 nM in test [6].
As for `O=C(Nc1ccccc1)c1cn(Cc2ccccc2)c2ccccc12`, the result in test [1] was inactive. Also, the Ki in test [4] was above 1000 nM; in test [5], above 10000 nM; in test [6] it was above 10000 nM.
For the molecule `O=C(Nc1ccccc1)C(=O)c1cn(Cc2ccccc2)c2ccccc12`, the result in test [1] was inactive. Further, the Ki in test [4] was above 1000 nM; in test [5] it was above 10000 nM; in test [6] it was above 10000 nM.
`O=C(NCc1ccccc1)c1cn(Cc2ccccc2)c2ccccc12`: the result in test [1] was inactive. Moreover, the Ki in test [4] is above 1000 nM; in test [5] it was above 10000 nM; in test [6] it was above 10000 nM.
With `O=C(C(=O)c1cn(Cc2ccccc2)c2ccccc12)c1cccs1`, in test [1], the result was inactive. For the same molecule, the results for the Ki in test [4], in test [5] and in test [6] were above 1000 nM, above 10000 nM and above 10000 nM, respectively.

(Values after ChEMBL document CHEMBL2434872, “Modulation of A2B adenosine receptor by 1-Benzyl-3-ketoindole derivatives” (Eur J Med Chem, 2013).)
